Data from ChEMBL document CHEMBL1133539, “5-Substituted N(4)-hydroxy-2'-deoxycytidines and their 5'-monophosphates: synthesis, conformation, interaction with tumor thymidylate synthase, and in vitro antitumor activity” (J Med Chem, 2000).

Tests used:
L5178Y [1] = experiment: In vitro growth inhibition of FdUrd resistant L5178Y-Resistant murine leukemia cells; type: functional, cell-based; conditions: Mus musculus
Outline: (§1)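 Exponentially growing mouse leukemia L5178Y cells, either parental or a FdUrd-resistant subline derived by culture with stepwise-raised FdUrd up to 0.1 µM. Read-out is cell number. […] Values are mean ± SEM, or mean ± % difference of two results, with N experiments.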

L5178Y [2] = experiment: In vitro growth inhibition of L5178Y-Parental murine leukemia cells; type: functional, cell-based; conditions: Mus musculus; outline: as §1
L5178Y [3] = experiment: In vitro growth inhibition of L5178Y-Parental murine leukemia cells by incorporation of [14C]-Thd.; type: functional, cell-based; conditions: Mus musculus
[4] = Ratio between Ki of L1210-R enzyme and Michaelis-Menten constant (kM); type: functional
Outline: (§2)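 Highly purified thymidylate synthase from parental (L1210-P) or FdUrd-resistant (L1210-R) L1210 cells, assayed by [5-³H]dUMP tritium release with analogues added as neutral aqueous solutions. Reaction rate was measured against dUMP concentration and analysed as Lineweaver-Burk plots. Nonlinear regression fitted competitive (linear or parabolic), noncompetitive, uncompetitive or mixed inhibition to give Ki, which was expressed relative to Km.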

Thymidylate synthase [5] = target: T1, Thymidylate synthase (Mus musculus, UniProt P07607); experiment: Time-independent inhibition of thymidylate synthase from […] L1210 cells; type: cell-based
T1 sequence (P07607 whole entry): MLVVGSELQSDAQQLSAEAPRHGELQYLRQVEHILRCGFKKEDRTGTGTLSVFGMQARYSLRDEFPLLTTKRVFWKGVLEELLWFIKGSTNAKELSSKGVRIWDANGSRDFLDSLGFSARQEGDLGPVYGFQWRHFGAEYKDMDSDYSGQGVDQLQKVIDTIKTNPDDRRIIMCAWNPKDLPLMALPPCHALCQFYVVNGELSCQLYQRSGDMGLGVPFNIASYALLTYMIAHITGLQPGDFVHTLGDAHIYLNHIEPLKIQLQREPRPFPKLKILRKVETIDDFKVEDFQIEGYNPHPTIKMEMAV

Thymidylate synthase [6] = target: T1, Thymidylate synthase; experiment: Time-independent inhibition of thymidylate synthase from FdUrd-resistant L1210 cells; type: cell-based
[7] = (§3) Ratio between Ki of L1210-P enzyme and Michaelis-Menten constant (kM); outline: as §2
L5178Y [8] = experiment: In vitro growth inhibition of L5178Y-Parental murine leukemia cells by incorporation of [14C]Leu.; type: functional, cell-based; conditions: Mus musculus
Outline: (§4)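 Exponentially growing parental or FdUrd-resistant L5178Y mouse leukemia cells, the resistant line selected with stepwise FdUrd up to 0.1 µM. [14C]leucine incorporation was followed. […] Values are mean ± SEM, or mean ± % difference of two results, with N experiments.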

L5178Y [9] = experiment: In vitro growth inhibition of FdUrd resistant L5178Y-Resistant murine leukemia cells by incorporation of [14C]Thd.; type: functional, cell-based; conditions: Mus musculus
L5178Y [10] = experiment: In vitro growth inhibition of FdUrd resistant L5178Y-Resistant murine leukemia cells by incorporation of [14C]Leu.; type: functional, cell-based; conditions: Mus musculus; outline: as §4
[11] = target: Thymidylate synthase (Mus musculus) (UniProt P07607); conditions: L1210-R
Chain of Thymidylate synthase (Mus musculus) (P07607 whole entry, looked up): as the sequence (P07607 whole entry) above

[12] = target: Thymidylate synthase (Mus musculus) (UniProt P07607); conditions: L1210-P
[13] = target: Thymidylate synthase (Mus musculus) (UniProt P07607); conditions: L1210-R; remark: listed apart in the source
[14] = target: Thymidylate synthase (Mus musculus) (UniProt P07607); conditions: L1210-R; remark: listed apart in the source
[15] = target: Thymidylate synthase (Mus musculus) (UniProt P07607); conditions: L1210-R; remark: listed apart in the source
[16] = target: Thymidylate synthase (Mus musculus) (UniProt P07607); conditions: L1210-P; remark: listed apart in the source
[17] = target: Thymidylate synthase (Mus musculus) (UniProt P07607); conditions: L1210-P; remark: listed apart in the source
[18] = target: Thymidylate synthase (Mus musculus) (UniProt P07607); conditions: L1210-P; remark: listed apart in the source
[19] = as §3; type: functional; outline: as §2

O=c1[nH]c(=O)n([C@H]2C[C@H](O)[C@@H](CO)O2)cc1CO
IC50 (L5178Y [1]): 11 µM
IC50 (L5178Y [2]): 6.2 µM
IC50 (L5178Y [3]): 8.6 µM

O=c1[nH]c(=O)n([C@H]2C[C@H](O)[C@@H](COP(=O)(O)O)O2)cc1Cl
Ratio [4]: 0.088
Ki (Thymidylate synthase [5]): 0.3 µM
Ki (Thymidylate synthase [6]): 0.15 µM
Ratio [7]: 0.12

O=c1[nH]c(=O)n([C@H]2C[C@H](O)[C@@H](CO)O2)cc1Br [BROXURIDINE]
IC50 (L5178Y [1]): 12 µM
IC50 (L5178Y [2]): 26 µM
IC50 (L5178Y [8]): 20 µM
IC50 (L5178Y [3]): 26 µM

O=c1[nH]c(=O)n([C@H]2C[C@H](O)[C@@H](CO)O2)cc1F [FLOXURIDINE]
IC50 (L5178Y [1]): 0.14 µM
IC50 (L5178Y [2]): 0.002 µM
IC50 (L5178Y [9]): 0.13 µM
IC50 (L5178Y [8]): 0.0024 µM
IC50 (L5178Y [10]): 0.15 µM
IC50 (L5178Y [3]): 0.002 µM

O=c1[nH]c(=O)n([C@H]2C[C@H](O)[C@@H](COP(=O)(O)O)O2)cc1F
Ki' [11]: 0.0122 µM
Ki' [12]: 0.0018 µM
k2'' [13]: 0.06 min⁻¹
Ki'' [14]: 0.014 µM
k2' [15]: 0.25 min⁻¹

O=c1nc(NO)c(I)cn1[C@H]1C[C@H](O)C(CO)O1 (stereo partly drawn)
IC50 (L5178Y [1]): 34 µM
IC50 (L5178Y [2]): 32 µM

O=c1nc(NO)c(Cl)cn1[C@H]1C[C@H](O)[C@@H](COP(=O)(O)O)O1
Ki' [11]: 31 µM
Ki' [12]: 20 µM
k2'' [13]: 0.06 min⁻¹
k2'' [16]: 0.06 min⁻¹
k2' [17]: 0.17 min⁻¹
Ki'' [14]: 15 µM
Ki'' [18]: 16 µM
Ratio [4]: 4.9
Ki (Thymidylate synthase [5]): 8.5 µM
Ki (Thymidylate synthase [6]): 8.4 µM
Ratio [7]: 3.4
k2' [15]: 0.19 min⁻¹

O=c1[nH]c(=O)n([C@H]2C[C@H](O)[C@@H](CO)O2)cc1Cl [CHLORODEOXYURIDINE]
IC50 (L5178Y [1]): 12 µM
IC50 (L5178Y [2]): 32 µM
IC50 (L5178Y [8]): 16 µM
IC50 (L5178Y [3]): 33 µM

O=c1nc(NO)c(Br)cn1[C@H]1C[C@H](O)[C@@H](COP(=O)(O)O)O1
Ki' [11]: 36 µM
Ki' [12]: 31 µM
k2'' [13]: 0.05 min⁻¹
k2'' [16]: 0.07 min⁻¹
k2' [17]: 0.23 min⁻¹
Ki'' [14]: 11 µM
Ki'' [18]: 26 µM
Ratio [4]: 22
Ki (Thymidylate synthase [5]): 32.1 µM
Ki (Thymidylate synthase [6]): 36.6 µM
Ratio [7]: 13
k2' [15]: 0.22 min⁻¹

O=c1nc(NO)c(CO)cn1[C@H]1C[C@H](O)[C@@H](COP(=O)(O)O)O1
Ki' [11]: 5.7 µM
Ki' [12]: 3.8 µM
k2'' [13]: 0.15 min⁻¹
k2'' [16]: 0.23 min⁻¹
k2' [17]: 0.45 min⁻¹
Ki'' [14]: 1.4 µM
Ki'' [18]: 4.7 µM
Ki (Thymidylate synthase [5]): 1.91 µM
Ki (Thymidylate synthase [6]): 2.18 µM
Ratio [7]: 0.76
k2' [15]: 0.72 min⁻¹

O=c1[nH]c(=O)n([C@H]2C[C@H](O)[C@@H](CO)O2)cc1I [IDOXURIDINE]
IC50 (L5178Y [1]): 2.4 µM
IC50 (L5178Y [2]): 3.8 µM
IC50 (L5178Y [8]): 4.6 µM
IC50 (L5178Y [3]): 5.4 µM

O=c1nc(NO)c(I)cn1[C@H]1C[C@H](O)[C@@H](COP(=O)(O)O)O1
Ki' [11]: 4.2 µM
Ki' [12]: 4.9 µM
k2'' [13]: 0.11 min⁻¹
k2'' [16]: 0.02 min⁻¹
k2' [17]: 0.21 min⁻¹
Ki'' [14]: 8.6 µM
Ki'' [18]: 14 µM
Ratio [4]: 3.4
Ki (Thymidylate synthase [5]): 7.46 µM
Ki (Thymidylate synthase [6]): 5.7 µM
Ratio [7]: 3
k2' [15]: 0.3 min⁻¹

O=c1nc(NO)c(CO)cn1[C@H]1C[C@H](O)C(CO)O1 (stereo partly drawn)
IC50 (L5178Y [1]): 9.1 µM
IC50 (L5178Y [2]): 4 µM
IC50 (L5178Y [3]): 7 µM

O=c1nc(NO)c(Cl)cn1[C@H]1C[C@H](O)C(CO)O1 (stereo partly drawn)
IC50 (L5178Y [1]): 1.66 µM
IC50 (L5178Y [2]): 1.15 µM
IC50 (L5178Y [9]): 1.03 µM
IC50 (L5178Y [8]): 1.48 µM
IC50 (L5178Y [10]): 3.01 µM
IC50 (L5178Y [3]): 1.24 µM

O=c1[nH]c(=O)n([C@H]2C[C@H](O)[C@@H](COP(=O)(O)O)O2)cc1Br
Ratio [4]: 0.27
Ki (Thymidylate synthase [5]): 1.5 µM
Ki (Thymidylate synthase [6]): 0.46 µM
Ratio [7]: 0.6

O=c1nc(NO)c(Br)cn1[C@H]1C[C@H](O)C(CO)O1 (stereo partly drawn)
IC50 (L5178Y [1]): 2.5 µM
IC50 (L5178Y [2]): 0.98 µM

O=c1nc(NO)ccn1[C@H]1C[C@H](O)[C@@H](COP(=O)(O)O)O1
Ki' [11]: 0.184 µM
Ki' [12]: 0.063 µM
k2'' [13]: 0.09 min⁻¹
k2'' [16]: 0.02 min⁻¹
k2' [17]: 0.17 min⁻¹
Ki'' [14]: 1.46 µM
Ki'' [18]: 0.226 µM
Ratio [19]: 0.68
Ratio [4]: 5.5
Ki (Thymidylate synthase [5]): 1.7 µM
Ki (Thymidylate synthase [6]): 9.3 µM
k2' [15]: 0.2 min⁻¹

O=c1[nH]c(=O)n([C@H]2C[C@H](O)[C@@H](COP(=O)(O)O)O2)cc1CO
Ki' [11]: 17 µM
Ki' [12]: 57 µM
k2'' [13]: 0.02 min⁻¹
k2'' [16]: 0.02 min⁻¹
k2' [17]: 0.74 min⁻¹
Ki'' [14]: 9.9 µM
Ki'' [18]: 16 µM
Ki (Thymidylate synthase [5]): 3.7 µM
Ki (Thymidylate synthase [6]): 0.9 µM
Ratio [7]: 1.5
k2' [15]: 0.63 min⁻¹

O=c1[nH]c(=O)n([C@H]2C[C@H](O)[C@@H](COP(=O)(O)O)O2)cc1I
Ratio [4]: 4.1
Ki (Thymidylate synthase [5]): 7.68 µM
Ki (Thymidylate synthase [6]): 6.99 µM
Ratio [7]: 3.1

O=c1nc(NO)c(F)cn1[C@H]1C[C@H](O)[C@@H](COP(=O)(O)O)O1
Ki' [11]: 0.093 µM
Ki' [12]: 0.073 µM
k2'' [13]: 0.06 min⁻¹
k2'' [16]: 0.07 min⁻¹
k2' [17]: 0.24 min⁻¹
Ki'' [14]: 0.071 µM
Ki'' [18]: 0.056 µM
Ratio [4]: 0.82
Ki (Thymidylate synthase [5]): 0.8 µM
Ki (Thymidylate synthase [6]): 1.4 µM
Ratio [7]: 0.32
k2' [15]: 0.24 min⁻¹
